Compound activity deposited in PubChem by Columbia University Molecular Screening Center.
Insulin prom act – TRM-6 insulin promoter activation; activation, % at 2 µM; AID 1296; 0.81% of 130,000 active; TRM-6 cells, insulin promoter eGFP reporter, imaging; plate-scaled: unstimulated 0, stimulated control 100;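 active = activation at 2 µM above a set limit, confirmed on inspection of the cell images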;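 also: share of cells whose green reporter signal exceeds an intensity cutoff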
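System: human fetal islet-derived TRM-6 cells with tamoxifen-inducible insulin promoter–eGFP reporter; input: seeding density of 1,000 cells per well; buffer or medium: Low-glucose (5.5 mM) medium with tamoxifen; incubation: compound exposure 48 h, 37 °C; measured by: high-content imaging of fixed cells with Hoechst nuclear stain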
A number is an active result; - = inactive; [ ] = dose if it differs, or a comment. Shown is part of a subset that was picked to be rich in hits.

SMILES	Insulin prom act
c1ccc(-c2ccc(-c3n(-c4ccccn4)c4ccccc4[n+]3-c3ccccn3)cc2)cc1	-
N=C1c2ccccc2CN1NC(=O)c1ccc(Br)cc1	-
O=C(Nc1ccc(Cl)cc1C(=O)c1ccccc1Cl)c1ccco1	230
C=Cc1ccc(Cn2c(C(=O)O)c(C=O)c3ccccc32)cc1	-
C/C(=N\NC(=S)Nc1ccccc1)c1c(O)n(C)c(=O)n(C)c1=O	-
COc1ccc(C(C)=O)cc1CC(C(=O)c1ccccc1)N(C)C (stereo not drawn)	-
CCOC(=O)c1cc(CC)sc1/N=C/C1C(=O)NC(=S)NC1=O	295
Cc1ccc(C(=O)Nc2ccc(Cl)cc2C(=O)c2ccccc2)cc1	-
CSc1ncc(Cl)c(C(=O)O)n1	-
C=CCn1c(O)c(C(CC)=NC(C)c2ccccc2)c(=O)[nH]c1=O (stereo not drawn)	-
C[N+](C)(C)c1ccccc1	-
C=Cn1ccnc1P(O)(=S)c1nc(C)c(CCOC(C)=O)s1 (stereo not drawn)	-
CCCc1nc2ccc(Br)cc2c(=O)n1-c1ccc([N+](=O)[O-])c(C(F)(F)F)c1	-
O=C(COc1ccccc1)Nc1ccc(Cl)cc1C(=O)c1ccccc1	-
COc1ccc(N=C2SCCCN2C)cc1	512
Brc1ccc(C2N3CCCN23)cc1 (stereo not drawn)	508
COP(=O)(OC)C(NC(=O)/C=C/c1ccccc1)C(Cl)(Cl)Cl (stereo not drawn)	-
CCCCOc1nc2ccccc2c(=O)n1-c1ccccc1	-
Nc1ccncc1	-
O=c1c2ccccc2nc(-c2ccco2)n1-c1cccnc1	-
CCN1/C(=C\C=C\C2=[N+](CC)c3ccccc3C2(C)C)C(C)(C)c2ccccc21	257[toxic and fluoresces]
Nc1ccc(C2(c3ccc(N)cc3)CCCCC2)cc1	-
CCNC(=O)NNC(=O)C1CC(c2cccnc2)=NO1 (stereo not drawn)	-
COCCNCCOc1ccc(C(C)(C)c2ccccc2)cc1	-
COc1ccc(N2C(=O)/C(=C/C=C/c3ccccc3[N+](=O)[O-])C(=O)NC2=S)cc1	-
N=C1c2ccccc2CN1c1ncccn1	-
N/C(=N/[N+](=O)[O-])N1CCN(C(=O)c2ccc(Cl)cc2)CC1	-
CN1CCN(c2ncnc3nc[nH]c23)CC1	-
CC(C)(C)NC(=S)N1CCn2cccc2C1c1cccnc1 (stereo not drawn)	-
O=c1c2ccccc2nc(SCC2CCCCO2)n1-c1ccccc1 (stereo not drawn)	367
